The results in this text go back to ChEMBL document CHEMBL3286203, “Reactive oxygen species (ROS) inducible DNA cross-linking agents and their effect on cancer cells and normal lymphocytes” (J Med Chem, 2014).

Calls of active or inactive are those of the source. No cut-off for these calls is given here.

One data set deals with SNB-75. The data set can be described thus: Cytotoxicity against human SNB75 cells after 48 hrs by SRB assay. The format is functional. Particulars: SNB-75, 48 h. An outline of the steps: (§1)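 GI50 from the NCI-60 DTP human tumour line screen. Lines grown in RPMI 1640 with 5% fetal bovine serum and 2 mM L-glutamine, plated at 5000–40 000 cells/well according to doubling time. Incubated 48 h at 37 °C, 5% CO2.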

The test system of data set [1] is CLL. As to the kind of experiment: (§2) Induction of apoptosis in human CLL cells after 24 hrs by Annexin/propidium iodide staining-based assay. Type of data set: functional, cell-based. In short, it runs like this:
(§3)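 Primary CLL lymphocytes, Ficoll-Hypaque isolated from patient peripheral blood. Held fresh in RPMI 1640 with 10% autologous plasma. Dose–response over 24 h (n = 3). Apoptosis by annexin V–FITC/PI double staining and flow cytometry; IC50 derived from the dose–response.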

A short description of data set [2]: as §2. The format is functional, cell-based. An outline of the steps:
as §3

A short description of data set [3]: 1-Octanol-PBS partition coefficient, log P of the compound. Type of data set: physicochemical.
Data set [4] is described as follows: Cytotoxicity against human EKVX cells after 48 hrs by SRB assay. The format is functional. In short, it runs like this: (§4)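 GI50 was determined in the NCI Developmental Therapeutics Program in vitro 60-line cancer screen. Tumour lines were maintained in RPMI 1640 containing 5% FBS and 2 mM L-glutamine. Cells were inoculated at 5000–40 000 cells/well according to each line's doubling time before drug exposure.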

Data set [5] is described as follows: Induction of [32P]-labeled 49-mer oligonucleotide duplex DNA 12 with GNC sequence at terminus (unknown origin) interstrand cross-linking at 50 uM after 16 hrs by PAGE in presence of H2O2. An outline of the steps:
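32P-labelled 12a (1.0 μM) annealed with 1.5 equiv of 12b in 10 mM potassium phosphate pH 7 / 100 mM NaCl (65 °C for 3 min, then slow cooling). Duplex incubated with compound (final 1 μM–5 mM), with or without H2O2, in NaCl and potassium phosphate pH 8 at room temperature for 16 h. Quenched in formamide; 20% denaturing PAGE.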

Data set [6] in a line: Induction of [32P]-labeled 49-mer oligonucleotide duplex DNA 12 with GNC sequence at terminus (unknown origin) interstrand cross-linking at 1 mM after 16 hrs by PAGE in presence of TBHP.
Data set [7] can be described thus: Induction of apoptosis in human CLL cells at 10 uM after 24 hrs by Annexin/propidium iodide staining-based assay (reference value: 95%). Type of data set: functional.
For a further data set, the system named is A498. As to the kind of experiment: Cytotoxicity against human A498 cells after 48 hrs by SRB assay. The format is functional. The conditions noted are these: A498, 48 h. An outline of the steps: as §4
Data set [8] can be described thus: Induction of [32P]-labeled 49-mer oligonucleotide duplex DNA 12 with GNC sequence at terminus (unknown origin) interstrand cross-linking at 1 mM after 16 hrs by PAGE in presence of OCL-.
For a further data set, the system named is NCI-H226. The data set can be described thus: Cytotoxicity against human NCI-H226 cells after 48 hrs by SRB assay. The conditions noted are these: NCI-H226, 48 h. Type of data set: functional. In short, it runs like this:
(§5)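 GI50 from the NCI Developmental Therapeutics Program in vitro human tumor cell screen. Cell lines were maintained in RPMI 1640 with 5% fetal bovine serum and 2 mM L-glutamine. They were seeded at 5000–40 000 cells/well, depending on each line's doubling time, then exposed to drug for 48 h at 37 °C, 5% CO2.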

The subject of another data set is PC-3. The data set can be described thus: Cytotoxicity against human PC3 cells after 48 hrs by SRB assay. The format is functional. Particulars: PC-3, 48 h. In short, it runs like this: as §5
In a further data set the test system is CCRF-CEM. As to the kind of experiment: Cytotoxicity against human CCRF-CEM cells after 48 hrs by SRB assay. Type of data set: functional. In short, it runs like this: as §4
A short description of data set [9]: Induction of [32P]-labeled 49-mer oligonucleotide duplex DNA 12 with GNC sequence at terminus (unknown origin) interstrand cross-linking at 1 mM after 16 hrs by PAGE in presence of O2-.
In another data set the test system is MOLT-4. As to the kind of experiment: Cytotoxicity against human MOLT4 cells after 48 hrs by SRB assay. The conditions noted are these: MOLT-4, 48 h. Type of data set: functional. In short, it runs like this:
as §5

The test system of a further data set is IGROV-1. The data set can be described thus: Cytotoxicity against human IGROV1 cells after 48 hrs by SRB assay. The format is functional. The conditions noted are these: IGROV-1, 48 h. An outline of the steps:
as §4

A short description of data set [10]: Induction of apoptosis in human CLL cells at 10 uM after 48 hrs by Annexin/propidium iodide staining-based assay (reference value: 91%). The format is functional.
In a further data set the test system is MDA-MB-231. As to the kind of experiment: Cytotoxicity against human MDA-MB-231 cells after 48 hrs by SRB assay. The format is functional. The conditions noted are these: MDA-MB-231, 48 h. In short, it runs like this: as §5
The nature of data set [11]: Induction of [32P]-labeled 49-mer oligonucleotide duplex DNA 12' with GNC sequence in middle (unknown origin) interstrand cross-linking at 1 mM after 12 hrs by PAGE in presence of H2O2.
A further data set concerns U-251. As to the kind of experiment: Cytotoxicity against human U251 cells after 48 hrs by SRB assay. Type of data set: functional. The conditions noted are these: U-251, 48 h. In short, it runs like this:
as §1

The next data set concerns HOP-62. As to the kind of experiment: Cytotoxicity against human HOP62 cells after 48 hrs by SRB assay. Type of data set: functional. Particulars: HOP-62, 48 h. An outline of the steps: as §4
Data set [12] has as its system CLL. The data set can be described thus: Induction of apoptosis in human CLL cells at 10 uM by Annexin/propidium iodide staining-based assay. Type of data set: functional, cell-based. The conditions noted are these: TDE = time-dependent effect.
Data set [13] can be described thus: Drug level in deuterated phosphate buffer treated with 40 mM N,N-Bis(2-chloroethyl)-4-(4,4,5,5-tetramethyl-1,3,2-dioxaborolan-2-yl)aniline after 24 hrs by 1H-NMR analysis. Type of data set: physicochemical. An outline of the steps:
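1H NMR of the boronate mustard (40 mM) held 24 h in deuterated potassium phosphate buffer (4.0 mM) with no H2O2. Solvent was 1.0 M deuterated potassium phosphate buffer/DMSO-d6/D2O = 2:450:48.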

The nature of data set [14]: Cytotoxicity against human OVCAR5 cells after 48 hrs by SRB assay. Type of data set: functional. The conditions noted are these: OVCAR-5, 48 h. An outline of the steps: as §5
The nature of data set [15]: Induction of apoptosis in human lymphocytes at 10 uM after 24 to 48 hrs by Annexin/propidium iodide staining-based assay. Type of data set: cell-based. Particulars: lymphocyte.
The nature of data set [16]: Induction of [32P]-labeled 49-mer oligonucleotide duplex DNA 12 interstrand cross-linking (unknown origin) at purine nucleotide site using compound radiolabeled at 5' of 12a in phosphate buffer at pH 7 at 90 degC after 30 mins by PAGE. In short, it runs like this:
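Cross-linked duplex, with strand 12a 32P-labelled at the 5′ end, heated at 90 °C either in phosphate buffer pH 7.0 or in 1.0 M piperidine. Cleavage sites were assigned by denaturing PAGE against G + A sequencing and Fe·EDTA markers.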

The test system of a further data set is SK-MEL-28. As to the kind of experiment: Cytotoxicity against human SK-MEL-28 cells after 48 hrs by SRB assay. Type of data set: functional. The conditions noted are these: SK-MEL-28, 48 h. In short, it runs like this:
as §5

In a further data set the test system is SF-268. The data set can be described thus: Cytotoxicity against human SF268 cells after 48 hrs by SRB assay. The format is functional. The conditions noted are these: SF-268, 48 h. In short, it runs like this: as §5
Data set [17] deals with CLL. The data set can be described thus: Induction of ROS generation in human CLL cells at 10 uM after 24 hrs by DCDFA assay in presence of NAC. The format is functional, cell-based. An outline of the steps:
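Primary CLL cells given compound (10 μM) with or without N-acetyl cysteine ([…]) for 24 h. Global ROS measured by DCFDA staining and flow histograms; n = 8 patient samples.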

Data set [18] in a line: Drug level in phosphate buffer treated with 40 mM N,N-Bis(2-chloroethyl)-4-(4,4,5,5-tetramethyl-1,3,2-dioxaborolan-2-yl)aniline after 30 mins by 1H-NMR analysis in presence of H2O2. The format is physicochemical. The conditions noted are these: 0.5 h. In short, it runs like this: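 1H NMR of the boronate mustard (40 mM) with H2O2 (60 mM), 30 min after H2O2 addition. Solvent was 400 mM phosphate buffer pH 8 (50 μL) in DMSO-d6 (450 μL). Read-out is conversion to the activated product.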

Turning to `CC1(C)OB(c2ccc(N(CCCl)CCCl)cc2)OC1(C)C`, the concentration for 50% growth inhibition (GI50) in the data set on SNB-75 turned out to be 7.98 µM; in data set [4], 18.6 µM; with A498 it was 2.81 µM; in the data set with NCI-H226, 12.9 µM; in the data set with PC-3 it was 14.3 µM; with CCRF-CEM, 3.34 µM. The GI50 with MOLT-4 amounted to 3.48 µM; with IGROV-1, 15.6 µM; with MDA-MB-231 it was 16.5 µM; with U-251, 3.75 µM; in the data set with HOP-62, 10.9 µM; in data set [14], 21.6 µM. Moreover, the results for the 50% growth inhibitory concentration (GI50) in the data set on SK-MEL-28 and in the data set with SF-268 were 21 µM and 4.61 µM, respectively. Besides, the Activity entry in the data set with CLL [1] was “Dose-dependent effect”; in data set [5], 3%; in [6], 1%; in [7], 93%; in data set [8], 0.9%; in [9] it was 5%. The Activity is 83% in data set [10], 27% in [11], “tde” in the data set with CLL [12] and “Toxic” in data set [15]. Besides, half-maximal inhibition in data set [2] (IC50) required 9.26 µM. In addition, in data set [3], the logP was found to be 2.8. In addition, the Drug metabolism entry in [13] is “metabolite_detected”. In data set [16], the result was Active.

As to `CC1(C)OB(c2ccc(N(CCBr)CCOS(C)(=O)=O)cc2)OC1(C)C`, in data set [5], the Activity was found to be 3%. The result in data set [16] was Active.

For the compound `CC1(C)OB(c2ccc(N(CCCl)CCBr)cc2)OC1(C)C`, the GI50 in the data set with SNB-75 worked out at 10.7 µM; in [4], 22.5 µM; with A498, 5.87 µM; in the data set on NCI-H226, 11.9 µM; in the data set with PC-3, 17.7 µM; in the data set on CCRF-CEM, 5.03 µM. Moreover, the 50% growth inhibitory concentration (GI50) with MOLT-4 came out at 3.69 µM; in the data set with IGROV-1 it was 19.1 µM; with MDA-MB-231, 22.8 µM; in the data set on U-251, 5.07 µM; in the data set with HOP-62, 10.9 µM; in data set [14], 25.9 µM. For the same compound, the GI50 is 20.6 µM in the data set with SK-MEL-28 and 4.9 µM in the data set with SF-268. Also, the Activity entry was “Dose-dependent effect” with CLL [1]; 3% in data set [5]; 90% in [7]; 81% in data set [10]; “tde” in the data set on CLL [12]; “Toxic” in data set [15]. In addition, in data set [2], the IC50 turned out to be 10.8 µM. Also, in the data set on CLL [17], the result was inactive. Also, the Drug metabolism entry in data set [18] is “metabolite_detected”. In addition, the outcome in data set [16] was Active.

As for `CC1(C)OB(c2ccc(N(CCBr)CCBr)cc2)OC1(C)C`, the Activity in data set [5] was determined as 3%; in data set [11] it was 35%. Further, the outcome in [16] was Active.

As to `CC1(C)OB(c2ccc(N(CCCl)CCOS(C)(=O)=O)cc2)OC1(C)C`, the concentration for 50% growth inhibition (GI50) in the data set with SNB-75 worked out at 5.85 µM; in data set [4], 24.5 µM; in the data set on A498 it was 8.59 µM; with NCI-H226 it was 10.4 µM; in the data set on PC-3, 15.1 µM; in the data set with CCRF-CEM, 4.01 µM. The GI50 in the data set with MOLT-4 is 3.74 µM; in the data set with IGROV-1 it was 13.6 µM; with MDA-MB-231 it was 22.1 µM; with U-251, 0.7 µM; in the data set with HOP-62 it was 8.85 µM; in data set [14] it was 22.9 µM. In addition, the 50% growth inhibitory concentration (GI50) was 15.6 µM in the data set on SK-MEL-28 and 5.39 µM with SF-268. Besides, the Activity is 3% in [5], 1% in data set [6], 0.9% in data set [8] and 5% in [9]. Also, the outcome in data set [16] was Active.
